Square brackets hold non-standard residues; d marks the D form. Peptide text beside a SMILES is read from it. Aib = CC(C)(N)C(=O)O
What was measured:
Neuropeptide S receptor = target: T1, Neuropeptide S receptor (Mus musculus, UniProt Q8BZP8); experiment: Agonist activity at mouse recombinant NPSR expressed in HEK293 cells assessed as calcium mobilization; format: functional, cell-based
T1 sequence (Q8BZP8 whole entry): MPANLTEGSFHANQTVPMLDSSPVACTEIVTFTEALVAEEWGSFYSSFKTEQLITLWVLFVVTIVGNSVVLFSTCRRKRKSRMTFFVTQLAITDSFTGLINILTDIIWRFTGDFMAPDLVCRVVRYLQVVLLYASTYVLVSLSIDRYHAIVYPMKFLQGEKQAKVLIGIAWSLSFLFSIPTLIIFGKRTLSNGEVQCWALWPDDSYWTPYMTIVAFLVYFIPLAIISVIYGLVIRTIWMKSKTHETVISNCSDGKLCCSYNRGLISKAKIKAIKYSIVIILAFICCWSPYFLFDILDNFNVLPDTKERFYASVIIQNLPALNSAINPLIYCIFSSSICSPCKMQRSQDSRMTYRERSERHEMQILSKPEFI
In short: (§1)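 HEK293 cells stably expressing mouse NPSR, grown in DMEM/10% FBS/2 mM glutamine/hygromycin at 37 °C, 5% CO2. Seeded 50,000 cells/well on poly-D-lysine; next day loaded 30 min at 37 °C with 3 µM Fluo-4 AM, 2.5 mM probenecid, 0.01% pluronic acid. Read in HBSS/20 mM HEPES/probenecid/Brilliant Black at ≈22 °C on FlexStation; peak fluorescence change as % baseline; logistic fit; ≥4 experiments in duplicate.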

[1] = target: T2, Neuropeptide S receptor (Mus musculus) (UniProt Q8BZP8); experiment: Agonist activity at mouse recombinant NPSR expressed in HEK293 cells assessed as calcium mobilization relative to baseline; format: functional, cell-based; in short: as §1
T2 sequence (whole entry): T1 sequence (Q8BZP8 whole entry)

Row | EC50 (Neuropeptide S receptor) [nM] | Emax [1] [%] | Compound
1 | 21.4 | 172 | CSCC[C@H](NC(=O)[C@@H](C)NC(=O)[C@@H](NC(=O)CNC(=O)[C@@H](NC(=O)CNC(=O)[C@H](CC(N)=O)NC(=O)[C@H](CCCNC(=N)N)NC(=O)[C@H](Cc1ccccc1)NC(=O)[C@@H](N)CO)C(C)C)[C@@H](C)O)C(=O)N[C@@H](CCCCN)C(=O)N[C@@H](CCCCN)C(=O)N[C@H](C(=O)N[C@@H](CO)C(=O)N[C@@H](Cc1ccccc1)C(=O)N[C@@H](CCC(N)=O)C(=O)N[C@@H](CCCNC(=N)N)C(=O)N[C@@H](C)C(=O)N[C@@H](CCCCN)C(=O)N[C@@H](CO)C(=O)O)[C@@H](C)O
2 | 23.4 | 164 | CSCC[C@H](NC(=O)CNC(=O)[C@@H](NC(=O)[C@@H](C)NC(=O)[C@@H](NC(=O)CNC(=O)[C@H](CC(N)=O)NC(=O)[C@H](CCCNC(=N)N)NC(=O)[C@H](Cc1ccccc1)NC(=O)[C@@H](N)CO)C(C)C)[C@@H](C)O)C(=O)N[C@@H](CCCCN)C(=O)N[C@@H](CCCCN)C(=O)N[C@H](C(=O)N[C@@H](CO)C(=O)N[C@@H](Cc1ccccc1)C(=O)N[C@@H](CCC(N)=O)C(=O)N[C@@H](CCCNC(=N)N)C(=O)N[C@@H](C)C(=O)N[C@@H](CCCCN)C(=O)N[C@@H](CO)C(=O)O)[C@@H](C)O
3 | 23.4 | 164 | CSCC[C@H](NC(=O)[C@H](C)NC(=O)[C@@H](NC(=O)CNC(=O)[C@@H](NC(=O)CNC(=O)[C@H](CC(N)=O)NC(=O)[C@H](CCCNC(=N)N)NC(=O)[C@H](Cc1ccccc1)NC(=O)[C@@H](N)CO)C(C)C)[C@@H](C)O)C(=O)N[C@@H](CCCCN)C(=O)N[C@@H](CCCCN)C(=O)N[C@H](C(=O)N[C@@H](CO)C(=O)N[C@@H](Cc1ccccc1)C(=O)N[C@@H](CCC(N)=O)C(=O)N[C@@H](CCCNC(=N)N)C(=O)N[C@@H](C)C(=O)N[C@@H](CCCCN)C(=O)N[C@@H](CO)C(=O)O)[C@@H](C)O
4 |  | 129 | CSCC[C@H](NC(=O)CNC(=O)[C@@H](NC(=O)[C@H](C)NC(=O)[C@@H](NC(=O)CNC(=O)[C@H](CC(N)=O)NC(=O)[C@H](CCCNC(=N)N)NC(=O)[C@H](Cc1ccccc1)NC(=O)[C@@H](N)CO)C(C)C)[C@@H](C)O)C(=O)N[C@@H](CCCCN)C(=O)N[C@@H](CCCCN)C(=O)N[C@H](C(=O)N[C@@H](CO)C(=O)N[C@@H](Cc1ccccc1)C(=O)N[C@@H](CCC(N)=O)C(=O)N[C@@H](CCCNC(=N)N)C(=O)N[C@@H](C)C(=O)N[C@@H](CCCCN)C(=O)N[C@@H](CO)C(=O)O)[C@@H](C)O
5 | 26.3 | 182 | CSCC[C@H](NC(=O)CNC(=O)[C@@H](NC(=O)CNC(=O)[C@@H](NC(=O)CNC(=O)[C@H](CC(N)=O)NC(=O)[C@H](CCCNC(=N)N)NC(=O)[C@H](Cc1ccccc1)NC(=O)[C@H](C)N)C(C)C)[C@@H](C)O)C(=O)N[C@@H](CCCCN)C(=O)N[C@@H](CCCCN)C(=O)N[C@H](C(=O)N[C@@H](CO)C(=O)N[C@@H](Cc1ccccc1)C(=O)N[C@@H](CCC(N)=O)C(=O)N[C@@H](CCCNC(=N)N)C(=O)N[C@@H](C)C(=O)N[C@@H](CCCCN)C(=O)N[C@@H](CO)C(=O)O)[C@@H](C)O (H-AFRNGVGTGMKKTSFQRAKS-OH)
6 | 24.5 | 178 | CSCC[C@H](NC(=O)CNC(=O)[C@@H](NC(=O)CNC(=O)[C@@H](NC(=O)[C@H](C)NC(=O)[C@H](CC(N)=O)NC(=O)[C@H](CCCNC(=N)N)NC(=O)[C@H](Cc1ccccc1)NC(=O)[C@@H](N)CO)C(C)C)[C@@H](C)O)C(=O)N[C@@H](CCCCN)C(=O)N[C@@H](CCCCN)C(=O)N[C@H](C(=O)N[C@@H](CO)C(=O)N[C@@H](Cc1ccccc1)C(=O)N[C@@H](CCC(N)=O)C(=O)N[C@@H](CCCNC(=N)N)C(=O)N[C@@H](C)C(=O)N[C@@H](CCCCN)C(=O)N[C@@H](CO)C(=O)O)[C@@H](C)O (H-SFRNAVGTGMKKTSFQRAKS-OH)
7 |  | 69 | CSCC[C@H](NC(=O)[C@H](C)NC(=O)[C@@H](NC(=O)[C@H](C)NC(=O)[C@@H](NC(=O)CNC(=O)[C@H](CC(N)=O)NC(=O)[C@H](CCCNC(=N)N)NC(=O)[C@H](Cc1ccccc1)NC(=O)[C@@H](N)CO)C(C)C)[C@@H](C)O)C(=O)N[C@@H](CCCCN)C(=O)N[C@@H](CCCCN)C(=O)N[C@@H](C)C(=O)N[C@@H](CO)C(=O)N[C@@H](Cc1ccccc1)C(=O)N[C@@H](CCC(N)=O)C(=O)N[C@@H](CCCNC(=N)N)C(=O)N[C@@H](C)C(=O)N[C@@H](CCCCN)C(=O)N[C@@H](CO)C(=O)O (H-SFRNGVATAMKKASFQRAKS-OH)
8 | 15.1 | 191 | CSCC[C@H](NC(=O)[C@H](C)NC(=O)[C@@H](NC(=O)CNC(=O)[C@@H](NC(=O)CNC(=O)[C@H](CC(N)=O)NC(=O)[C@H](CCCNC(=N)N)NC(=O)[C@H](Cc1ccccc1)NC(=O)[C@@H](N)CO)C(C)C)[C@@H](C)O)C(=O)N[C@@H](CCCCN)C(=O)N[C@@H](CCCCN)C(=O)N[C@@H](C)C(=O)N[C@@H](CO)C(=O)N[C@@H](Cc1ccccc1)C(=O)N[C@@H](CCC(N)=O)C(=O)N[C@@H](CCCNC(=N)N)C(=O)N[C@@H](C)C(=O)N[C@@H](CCCCN)C(=O)N[C@@H](CO)C(=O)O (H-SFRNGVGTAMKKASFQRAKS-OH)
9 | 19.1 | 172 | CSCC[C@H](NC(=O)CNC(=O)[C@@H](NC(=O)CNC(=O)[C@@H](NC(=O)CNC(=O)[C@H](CC(N)=O)NC(=O)[C@H](CCCNC(=N)N)NC(=O)[C@H](Cc1ccccc1)NC(=O)[C@@H](N)CO)C(C)C)[C@@H](C)O)C(=O)N[C@@H](CCCCN)C(=O)N[C@@H](CCCCN)C(=O)N[C@@H](C)C(=O)N[C@@H](CO)C(=O)N[C@@H](Cc1ccccc1)C(=O)N[C@@H](CCC(N)=O)C(=O)N[C@@H](CCCNC(=N)N)C(=O)N[C@@H](C)C(=O)N[C@@H](CCCCN)C(=O)N[C@@H](CO)C(=O)O (H-SFRNGVGTGMKKASFQRAKS-OH)
10 | 10.2 | 190 | CSCC[C@H](NC(=O)C(C)(C)NC(=O)[C@@H](NC(=O)CNC(=O)[C@@H](NC(=O)CNC(=O)[C@H](CC(N)=O)NC(=O)[C@H](CCCNC(=N)N)NC(=O)[C@H](Cc1ccccc1)NC(=O)[C@@H](N)CO)C(C)C)[C@@H](C)O)C(=O)N[C@@H](CCCCN)C(=O)N[C@@H](CCCCN)C(=O)N[C@H](C(=O)N[C@@H](CO)C(=O)N[C@@H](Cc1ccccc1)C(=O)N[C@@H](CCC(N)=O)C(=O)N[C@@H](CCCNC(=N)N)C(=O)N[C@@H](C)C(=O)N[C@@H](CCCCN)C(=O)N[C@@H](CO)C(=O)O)[C@@H](C)O (H-SFRNGVGT[Aib]MKKTSFQRAKS-OH)
11 |  | 14 | CSCC[C@H](NC(=O)CNC(=O)[C@@H](NC(=O)C(C)(C)NC(=O)[C@@H](NC(=O)CNC(=O)[C@H](CC(N)=O)NC(=O)[C@H](CCCNC(=N)N)NC(=O)[C@H](Cc1ccccc1)NC(=O)[C@@H](N)CO)C(C)C)[C@@H](C)O)C(=O)N[C@@H](CCCCN)C(=O)N[C@@H](CCCCN)C(=O)N[C@H](C(=O)N[C@@H](CO)C(=O)N[C@@H](Cc1ccccc1)C(=O)N[C@@H](CCC(N)=O)C(=O)N[C@@H](CCCNC(=N)N)C(=O)N[C@@H](C)C(=O)N[C@@H](CCCCN)C(=O)N[C@@H](CO)C(=O)O)[C@@H](C)O (H-SFRNGV[Aib]TGMKKTSFQRAKS-OH)
12 | 158 |  | CSCC[C@H](NC(=O)CNC(=O)[C@@H](NC(=O)CNC(=O)[C@@H](NC(=O)CNC(=O)[C@@H]1CCCN1C(=O)[C@H](CCCNC(=N)N)NC(=O)[C@H](Cc1ccccc1)NC(=O)[C@@H](N)CO)C(C)C)[C@@H](C)O)C(=O)N[C@@H](CCCCN)C(=O)N[C@@H](CCCCN)C(=O)N[C@H](C(=O)N[C@@H](CO)C(=O)N[C@@H](Cc1ccccc1)C(=O)N[C@@H](CCC(N)=O)C(=O)N[C@@H](CCCNC(=N)N)C(=O)N[C@@H](C)C(=O)N[C@@H](CCCCN)C(=O)N[C@@H](CO)C(=O)O)[C@@H](C)O (H-SFRPGVGTGMKKTSFQRAKS-OH)
